Experimental data published in ChEMBL document CHEMBL1275449, “Potent in vitro antifungal activities of naturally occurring acetylenic acids” (Antimicrob Agents Chemother, 2008).
In brackets after ≈: the same amount, converted by molar mass. Activity calls are given as the source filed them. No cut-off for these calls is given here.

Tests used:
Aspergillus fumigatus [1] = assay: Antifungal activity against Aspergillus fumigatus ATCC 204305 after 48 h by CLSI method; conditions: ATCC 204305, 48 h
Candida parapsilosis [2] = assay: Antifungal activity against Candida parapsilosis ATCC 22019 at 68.3 uM after 48 hrs by CLSI method; format: functional, organism-based
Method in brief: (§1)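 Yeast suspensions made from 3-5 colonies off 24-72 h SD agar plates in saline. They were diluted by OD630 standard curve in RPMI 1640 (0.2% dextrose, 0.03% glutamine, 0.165 M MOPS, pH 7.0) to 1.5 × 10³ CFU/ml. Twofold dilutions (11 concentrations, 20% DMSO-saline) run in duplicate. OD530 read before and after 35°C, 48 h. Line values are top test concentrations; no-growth endpoints give MIC/MFC.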

Candida albicans [3] = assay: Antifungal activity against Candida albicans ATCC 32354 at 68.3 uM after 48 hrs by CLSI method; format: functional, organism-based
Method in brief: (§2)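 Candida inocula came from 24–72-h SD agar colonies suspended in saline. They were diluted by OD630 standard curve into RPMI 1640 (0.2% dextrose, 0.03% glutamine, 0.165 M MOPS, pH 7.0) to 1.5 × 10³ CFU/ml. Compounds were run as 11 twofold dilutions in 20% DMSO-saline, in duplicate, at 35°C for 48 h, with OD530 read before and after. Percent growth at the top concentration, IC50, MIC, and MFC (SD agar plating) were derived.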

Cryptococcus neoformans [4] = assay: Antifungal activity against Cryptococcus neoformans ATCC 90113 after 72 hrs by CLSI method; format: functional, organism-based; conditions: ATCC 90113, 72 h
Method in brief: (§3)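 SD broth replaced RPMI because growth in RPMI was poor; other CLSI conditions were kept. Inoculum was 1.5 × 10³ CFU/ml from colonies on SD agar, checked by plating. Twofold serial dilutions (11 concentrations) in 20% DMSO-saline were tested in duplicate. OD530 was read before and after incubation at 35°C for 72 h. Percent growth gave IC50; the MIC is the lowest concentration with no detectable growth.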

Candida albicans [5] = assay: Antifungal activity against Candida albicans ATCC 32354 after 48 hrs by CLSI method; format: functional, organism-based; conditions: ATCC 32354, 48 h
Method in brief: (§4)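 CLSI broth microdilution. Colonies from 24–72 h SD agar suspended in saline and sized by OD630 standard curve. Inoculum 1.5 × 10³ CFU/ml (final) in RPMI 1640 (0.2% dextrose, 0.03% glutamine, 0.165 M MOPS, pH 7.0). Twofold dilutions (11 levels) from 20% DMSO-saline, in duplicate. 35°C for 48 h, OD530 read before and after. IC50 fitted from % growth. MIC: no detectable growth. MFC: subculture onto SD agar.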

Cryptococcus neoformans [6] = assay: Antifungal activity against Cryptococcus neoformans ATCC 66031 after 72 hrs by CLSI method; format: functional, organism-based; conditions: ATCC 66031, 72 h
Method in brief: as §3

Nakaseomyces glabratus = assay: Antifungal activity against Candida glabrata ATCC 90030 at 68.3 uM after 48 hrs by CLSI method; format: functional, organism-based
Method in brief: as §2

[7] = tested on: Trichophyton mentagrophytes; assay: Antifungal activity against Trichophyton mentagrophytes ATCC 9533 by CLSI method; format: functional, organism-based
Method in brief: (§5)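 Growth scraped from 1- to 6-week-old potato dextrose slants and filtered through Miracloth. Diluted in 5% Alamar blue-RPMI 1640 (MOPS pH 7.0) to 2.7 × 10⁴ CFU/ml. Eleven twofold dilutions in duplicate. Fluorescence at 544 nm excitation/590 nm emission read before and after 35°C, 5 days. IC50 fitted from percent growth. MIC taken as no detectable growth; MFC from clear or blue wells plated on PD agar.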

Candida albicans [8] = assay: Antifungal activity against Fluconazole resistant Candida albicans clinical isolate 17 after 48 hrs by CLSI method; format: functional, organism-based
Method in brief: as §4

Candida albicans [9] = assay: Antifungal activity against Candida albicans ATCC 90028 after 48 hrs by CLSI method; format: functional, organism-based; conditions: ATCC 90028, 48 h
Method in brief: as §4

Candida tropicalis [10] = assay: Antifungal activity against Candida tropicalis ATCC 750 after 48 hrs by CLSI method; format: functional, organism-based; conditions: ATCC 750, 48 h
Method in brief: as §1

Aspergillus fumigatus [11] = assay: Antifungal activity against Aspergillus fumigatus ATCC 90906 at 68.3 uM after 48 hrs by CLSI method; format: functional, organism-based
Candida albicans [12] = assay: Antifungal activity against Fluconazole resistant Candida albicans isolate 1 at 68.3 uM after 48 hrs by CLSI method; format: functional, organism-based
Method in brief: (§6)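 Candida in CLSI broth microdilution. Saline colony suspension set to 1.5 × 10³ CFU/ml (final) in MOPS-buffered RPMI 1640, pH 7.0. Test agent given as twofold serial dilutions in 20% DMSO-saline, duplicate wells. 35°C for 48 h. Growth read as OD530 before and after incubation. Percent inhibition scored at the highest test concentration.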

Candida albicans [13] = assay: Antifungal activity against Candida albicans ATCC 200955 at 68.3 uM after 48 hrs by CLSI method; format: functional, organism-based
Method in brief: as §2

Aspergillus fumigatus [14] = assay: Antifungal activity against Aspergillus fumigatus ATCC 90906 after 48 h by CLSI method; conditions: ATCC 90906, 48 h
Candida albicans [15] = assay: Antifungal activity against Fluconazole resistant Candida albicans isolate 17 at 68.3 uM after 48 hrs by CLSI method; format: functional, organism-based
Method in brief: as §6

Pichia kudriavzevii [16] = assay: Antifungal activity against Candida krusei ATCC 6258 at 68.3 uM after 48 hrs by CLSI method; format: functional, organism-based
Method in brief: as §1

Candida albicans [17] = assay: Antifungal activity against Candida albicans ATCC 60193 at 68.3 uM after 48 hrs by CLSI method; format: functional, organism-based
Method in brief: as §2

Candida albicans [18] = assay: Antifungal activity against Candida albicans ATCC 14053 after 48 hrs by CLSI method; format: functional, organism-based; conditions: ATCC 14053, 48 h
Method in brief: as §4

Candida albicans [19] = assay: Antifungal activity against Candida albicans ATCC 14053 at 68.3 uM after 48 hrs by CLSI method; format: functional, organism-based
Aspergillus flavus = assay: Antifungal activity against Aspergillus flavus ATCC 204304 after 48 h by CLSI method; conditions: ATCC 204304, 48 h
Candida parapsilosis [20] = assay: Antifungal activity against Candida parapsilosis ATCC 22019 after 48 hrs by CLSI method; format: functional, organism-based; conditions: Lodderomyces parapsilosis, ATCC 22019, 48 h
Method in brief: as §1

[21] = tested on: Trichophyton mentagrophytes; assay: Antifungal activity against Trichophyton mentagrophytes ATCC MYA-4439 by CLSI method; format: functional, organism-based
Method in brief: as §5

Trichophyton rubrum [22] = assay: Antifungal activity against Trichophyton rubrum ATCC 10218 by CLSI method; format: functional, organism-based
Method in brief: as §5

Trichophyton rubrum [23] = assay: Antifungal activity against Trichophyton rubrum ATCC MYA-4438 by CLSI method; format: functional, organism-based
Method in brief: as §5

Candida albicans [24] = assay: Antifungal activity against Candida albicans ATCC 60193 after 48 hrs by CLSI method; format: functional, organism-based; conditions: ATCC 60193, 48 h
Method in brief: as §4

Trichophyton rubrum [25] = assay: Antifungal activity against Trichophyton rubrum ATCC MYA-4438 at 68.3 uM after 5 days by CLSI method; format: functional, organism-based
Candida tropicalis [26] = assay: Antifungal activity against Candida tropicalis ATCC 750 at 68.3 uM after 48 hrs by CLSI method; format: functional, organism-based
Method in brief: as §1

Candida albicans [27] = assay: Antifungal activity against Candida albicans ATCC 200955 after 48 hrs by CLSI method; format: functional, organism-based; conditions: ATCC 200955, 48 h
Method in brief: as §4

Aspergillus niger [28] = assay: Antifungal activity against Aspergillus niger ATCC 16404 after 48 h by CLSI method; conditions: ATCC 16404, 48 h
Candida albicans [29] = assay: Antifungal activity against Candida albicans ATCC 90028 at 68.3 uM after 48 hrs by CLSI method; format: functional, organism-based
Method in brief: as §2

Aspergillus niger [30] = assay: Antifungal activity against Aspergillus niger ATCC 16404 at 68.3 uM after 48 hrs by CLSI method; format: functional, organism-based
Aspergillus fumigatus [31] = assay: Antifungal activity against Aspergillus fumigatus ATCC 204305 at 68.3 uM after 48 hrs by CLSI method; format: functional, organism-based
Pichia kudriavzevii [32] = assay: Antifungal activity against Candida krusei ATCC 6258 after 48 hrs by CLSI method; format: functional, organism-based; conditions: ATCC 6258, 48 h
Method in brief: as §2

Candida albicans [33] = assay: Antifungal activity against Fluconazole resistant Candida albicans clinical isolate 1 after 48 hrs by CLSI method; format: functional, organism-based
Method in brief: as §4

Structure (SMILES): CN(C/C=C/C#CC(C)(C)C)Cc1cccc2ccccc12 [TERBINAFINE]
- IC50 (Aspergillus fumigatus [1]): 1100 nM
- MIC (Aspergillus fumigatus [1]): 4.3 µM (≈ 1.25 µg/mL)
- Activity (Candida parapsilosis [2]): inactive
- Activity (Candida albicans [3]): inactive
- IC50 (Cryptococcus neoformans [4]): 500 nM
- MFC (Cryptococcus neoformans [4]): 1.1 µM (≈ 0.321 µg/mL)
- MIC (Cryptococcus neoformans [4]): 1.1 µM (≈ 0.321 µg/mL)
- IC50 (Candida albicans [5]): 2600 nM
- IC50 (Cryptococcus neoformans [6]): 400 nM
- MFC (Cryptococcus neoformans [6]): 8.6 µM (≈ 2.51 µg/mL)
- MIC (Cryptococcus neoformans [6]): 4.3 µM (≈ 1.25 µg/mL)
- Activity (Nakaseomyces glabratus): inactive
- IC50 [7]: < 20 nM
- MFC [7]: 0.27 µM (≈ 0.0787 µg/mL)
- MIC [7]: 0.05 µM (≈ 0.0146 µg/mL)
- IC50 (Candida albicans [8]): > 68300 nM
- IC50 (Candida albicans [9]): 10800 nM
- IC50 (Candida tropicalis [10]): 45400 nM
- Activity (Aspergillus fumigatus [11]): inactive
- Activity (Candida albicans [12]): inactive
- Activity (Candida albicans [13]): inactive
- IC50 (Aspergillus fumigatus [14]): 1000 nM
- MIC (Aspergillus fumigatus [14]): 4.3 µM (≈ 1.25 µg/mL)
- Activity (Candida albicans [15]): inactive
- Activity (Pichia kudriavzevii [16]): inactive
- Activity (Candida albicans [17]): inactive
- IC50 (Candida albicans [18]): 13700 nM
- Activity (Candida albicans [19]): inactive
- IC50 (Aspergillus flavus): 300 nM
- MFC (Aspergillus flavus): 8.6 µM (≈ 2.51 µg/mL)
- MIC (Aspergillus flavus): 2.1 µM (≈ 0.612 µg/mL)
- IC50 (Candida parapsilosis [20]): 400 nM
- MIC (Candida parapsilosis [20]): 42.9 µM (≈ 12.5 µg/mL)
- IC50 [21]: < 20 nM
- MFC [21]: 0.27 µM (≈ 0.0787 µg/mL)
- MIC [21]: 0.17 µM (≈ 0.0495 µg/mL)
- IC50 (Trichophyton rubrum [22]): < 20 nM
- MFC (Trichophyton rubrum [22]): 0.13 µM (≈ 0.0379 µg/mL)
- MIC (Trichophyton rubrum [22]): 0.1 µM (≈ 0.0291 µg/mL)
- IC50 (Trichophyton rubrum [23]): 4200 nM
- MIC (Trichophyton rubrum [23]): 21.4 µM (≈ 6.24 µg/mL)
- IC50 (Candida albicans [24]): 5300 nM
- Activity (Trichophyton rubrum [25]): inactive
- Activity (Candida tropicalis [26]): inactive
- IC50 (Candida albicans [27]): 3100 nM
- MIC (Candida albicans [27]): 51.5 µM (≈ 15 µg/mL)
- IC50 (Aspergillus niger [28]): 700 nM
- MIC (Aspergillus niger [28]): 2.1 µM (≈ 0.612 µg/mL)
- Activity (Candida albicans [29]): inactive
- Activity (Aspergillus niger [30]): inactive
- Activity (Aspergillus fumigatus [31]): inactive
- IC50 (Pichia kudriavzevii [32]): > 68300 nM
- IC50 (Candida albicans [33]): 11200 nM
